# Screening data (PubChem)
# Hits are enriched below; roughly 2.3% of the tested compounds scored in any of these assays.
# TRPC6 inhibitor – inhibitors of mouse TRPC6 channel; HEK293-TRPC6, membrane potential dye, ACh-evoked depolarization; stronger effect = lower value; AID 2553; Q61143; 310,000 compounds, 1.1% hits; B-score at 10 µM;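 active = B-score under library mean minus 3 SD, initial fluorescence not abnormally high, positive integrated signal ratio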;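 also: B-score derived from integrated fluorescence ratio over the kinetic read; more negative B-score means stronger inhibition of depolarization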
# TRPC6 activator – activates the mouse TRPC6 cation channel; 310,000 compounds, 0.13% hits; B-score at 10 µM; HEK293-TRPC6 membrane potential dye fluorescence; stronger effect = higher value;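 active = B-score of the integrated fluorescence ratio above library mean plus 3 SD, and starting fluorescence ratio within library mean plus 5 SD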;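 also: higher score means more depolarization so channel activation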
# TRPC4 potent – allosteric potentiators of mouse TRPC4 channel | Q9QUQ5 | HEK293 TRPC4beta/mu-opioid, DAMGO EC20, Fluo-4 Ca2+ flux; stronger effect = higher value | B-score at 10 µM | 310,000 compounds, 0.42% hits | AID 2227;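 active = B-score of calcium response area above 5 SD of library B-scores, with initial fluorescence ratio within 5 SD of library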;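 also: B-score of integrated fluorescence ratio over time as area under calcium response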
# TRPC4 agonist – activators of mouse TRPC4 channel; Q9QUQ5; HEK293 TRPC4beta/mu-opioid, Fluo4 calcium fluorescence; stronger effect = higher value; B-score at 10 µM; 310,000 compounds, 0.49% hits; AID 2237;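 active = B-score above 5 SD of library B-scores, and initial fluorescence ratio not above library mean plus 5 SD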;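 also: positive B-score marks a calcium rise read as TRPC4 activation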
#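 Assay system: HEK293 stable line with TRPC4beta plus mu-opioid receptor. Times: dye 45 min RT, read 110 s. Measured by: kinetic Fluo4 calcium fluorescence. Measure: B score of integrated ratio. Controls: assay buffer as low control, maximal DAMGO as high control.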
# TRPC4 block – inhibitors of mouse TRPC4 channel; HEK293 TRPC4beta/mu-opioid, DAMGO-evoked Fluo4 calcium flux; stronger effect = lower value; B-score at 10 µM; 300,000 compounds, 0.39% hits; AID 2247;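 active = B-score over 3 SD under the library average, no early fluorescence shift, positive overall ratio signal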
#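 Material: HEK293 cells with stable TRPC4beta plus mu-opioid receptor expression / Probe or stimulus: DAMGO in two steps, submaximal then maximal / Compound: single concentration per test compound / Technique: kinetic Fluo4 fluorescence imaging of calcium influx / Read-out: per-well B score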
# The depositor's hits bear a star; i = inactive.
SMILES,TRPC6 inhibitor,TRPC6 activator,TRPC4 potent,TRPC4 agonist,TRPC4 block
CCOC(=O)C1(CCc2ccccc2)CCN(Cc2ccc(OC)cc2)CC1,i,i,i,119*,i
Cc1[nH]c2ccccc2c1C(c1ccncc1)N1CCN(c2ccccn2)CC1 (stereo not drawn),i,i,i,49*,i
CC(=O)N1CCN(c2ccc(S(=O)(=O)NCCN(C(C)C)C(C)C)cc2[N+](=O)[O-])CC1,i,i,i,i,i
COc1ccc(C(=O)Nc2nc(CC(=O)NCCc3ccccc3OC)cs2)cc1,i,i,i,i,i
CCN(c1ccccc1)S(=O)(=O)c1ccc(Cl)c(NC(=O)CN2CCCCCC2)c1,i,18.5*,i,i,i
Cc1ccc(-n2cc(CNCCc3cscn3)c(-c3ccc(F)cc3)n2)cc1,i,i,i,130*,i
COc1cc(OC)cc(C(=O)Nc2cccc(NC(=O)c3ccccc3)c2)c1,i,i,i,i,i
CC1(C)CC(=O)C(C=NCCc2ccccn2)=C(O)C1,i,i,i,50*,i
CCN(CCCc1ccccc1)CCCc1ccccc1,i,i,i,i,i
OCC1CCN(Cc2cn(Cc3ccccc3)nc2-c2cc3ccccc3o2)CC1,i,i,i,56*,i
Cc1nc2ccccc2n1CC(O)COc1ccccc1Cl (stereo not drawn),i,i,i,i,-7*
CCN(CC)CC#CCC(O)(c1ccccc1)c1ccccc1,i,i,i,i,i
CCCNC(=O)C1(CC2CC(c3ccccc3)=NO2)CCN(C(=O)CCCCCBr)CC1 (stereo not drawn),i,i,i,i,i
CCn1c(-c2ccc(N)cc2)nc2ccccc21,i,i,i,71*,i
O=C(Nc1ccc([N+](=O)[O-])cn1)C1CCCCC1,i,i,22*,i,i
COc1cccc(O)c1CN1CCCC(C(=O)c2cccc(C(F)(F)F)c2)C1 (stereo not drawn),i,i,i,i,-7*
CC(=O)c1cc(-c2ccc(F)cc2)n(CCC(=O)Nc2cccc(C)n2)c1C,i,i,i,i,i
COc1cc(CNCCCN2CCOCC2)cc(Br)c1OCc1ccc(Cl)cc1,i,i,i,i,-6*
CCCCNC(=O)/C(C#N)=C/c1ccc(F)cc1F,i,i,27*,i,i
CC(=O)c1ccc(OCC(O)CN2CCN(Cc3ccccc3)CC2)cc1 (stereo not drawn),i,i,i,i,i
Cc1cc(Cl)c(OCCCCNC(C)(C)C)c(Br)c1,i,12.4*,i,i,i
Cc1ccc(-c2nnn(CC(=O)N(CCO)C(C(=O)NC3CCCC3)c3ccc(F)cc3)n2)o1 (stereo not drawn),i,i,i,i,i
CCN1CCN(c2ccc(S(=O)(=O)N3CCOCC3)cc2NC(=O)/C=C/c2cccc(OC)c2OC)CC1,i,i,i,i,i
CCOC(=O)c1ccc(P(=O)(c2ccccc2)c2ccccc2)cc1,i,i,i,i,i
CC(Oc1ccccc1)C(=O)N1CCN(c2ccc(N3CCOCC3)nn2)CC1 (stereo not drawn),i,i,i,i,i
SMILES,TRPC6 inhibitor,TRPC6 activator,TRPC4 potent,TRPC4 agonist,TRPC4 block
NCCNC(=O)c1c(NC(=O)c2ccccc2)sc2c1CCCC2,i,i,i,175*,i
CCCCOc1ccc(C(=O)NCC(=O)NCC(c2ccc(OC)cc2)N2CCCC2)cc1 (stereo not drawn),i,i,14*,i,i
COc1ccc(C2=NN(C(=O)c3ccccc3)C(c3ccc(OC)c(OC)c3)C2)c(O)c1 (stereo not drawn),i,i,i,i,-7*
COC(=O)c1cc(C#N)c(Oc2ccccc2)nc1C,i,i,i,i,i
CN(CC(=O)Nc1c(Cl)cccc1Cl)C(=O)CC1Sc2ccccc2NC1=O (stereo not drawn),i,i,i,i,-6*
NC(=S)Nc1cc2ccccc2c2ccccc12,i,i,14*,i,i
CCCOc1ccc(C(=O)NNC(=S)NC(=O)c2ccccc2)cc1,i,i,i,167*,i
O=C(NCC1CCCO1)c1cc(-c2ccc(F)cc2)no1 (stereo not drawn),i,i,i,i,i
Cc1c(C(=O)c2ccc(Cl)cc2[N+](=O)[O-])c2ccccn2c1CCC#N,i,i,14*,i,i
CCCCn1nc2cc(C(=O)NC3CCCc4ccccc43)ccc2c1OCC (stereo not drawn),i,i,i,i,i
COc1ccccc1N1CCN(C(c2cccs2)C(C)NC(=O)c2cccs2)CC1 (stereo not drawn),i,i,i,84*,i
Cc1cc2c(cc1S(=O)(=O)CCC(=O)N1CC(C)CC(C)C1)OCC(=O)N2 (stereo not drawn),i,i,i,i,i
CC(C)(C)OC(=O)N1Cc2ccccc2C[C@H]1C(=O)NCC(=O)NCC1CCCO1 (stereo partly drawn),i,i,i,i,i
CCCC[C@@H]1CNCCN1CC1(c2ccccc2)CC1,i,i,i,i,i
CC(C)(C(N)=O)N1CCN(c2ncc(C(F)(F)F)cc2Cl)CC1,i,i,i,61*,i
COc1ccc(-c2cc(=O)oc3c(C)c(OCC(=O)NCCCn4ccnc4)ccc23)cc1,i,i,i,i,i
CCOc1ccc(-n2c(SCC(=O)Nc3nccs3)nnc2-c2ccoc2C)cc1,i,i,i,i,i
COc1ccc(CCN(C)C(=O)C2CCCN(C3CCN(Cc4ccccc4)CC3)C2)cc1OC (stereo not drawn),i,i,i,131*,i
COc1cc(CNC(=O)c2nc(Cn3nc(C)c(Br)c3C)no2)cc(OC)c1,i,i,i,i,i
CCOc1ccc(-n2c(SCC(=O)O)nc3sc4c(c3c2=O)CCCC4)cc1,i,i,16*,i,i
CCOc1cccc(CN2CCCC(C(=O)c3cccc(C(F)(F)F)c3)C2)c1O (stereo not drawn),i,i,i,i,-6*
CCOc1ccc(OCc2ccc(C(=O)NC(C)C)o2)cc1,i,i,i,i,i
CC(=Nc1ccc(C)cc1)c1sc2ccccc2c1O,i,i,i,i,-6*
